# Arrestin-AP2 inh – inhibitors of human beta-arrestin and AP2 interaction | FITC-arrestin peptide / GST-AP2 beads, flow cytometry; AP2 beta2 appendage carries R879A mutation | 0.31% of 340,000 active | inhibition, % at 10 µM;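 active = inhibition above a set limit, near 3 SD of compounds lacking own fluorescence, cut at about 54% in these data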;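 also: plate controls were DMSO wells for no effect and 5 µM unlabelled arrestin peptide for full effect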
#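 Material – GST-tagged AP2 beta2-adaptin appendage (R879A) on 4 µm glutathione beads · Probe or stimulus – fluorescein-tagged arrestin peptide at 50 nM final · Timing – 12 min plus 1 h, RT · Detection – bead flow cytometry, FITC channel · Read-out basis – inhibition as reduced fluorescein signal on beads, percent · Medium – PBS plus Tween 20 (0.05%) and BSA (0.1%)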
# LANA-H2B inh – blocks KSHV LANA binding to histone H2A/H2B; Q9QR71; cell-free LANA-H2A/H2B peptide, fluorescence polarization; inhibition, % (concentration not given with the values); 0.6% of 320,000 active; AID 2629; in the data active = inhibition mostly above about 10%, no sharp cut-off; inactive = mostly below about 6.7%
# T cell HTS – modulates CD8 T cell binding to vesicles | 2C CD8+ T cell-vesicle binding, flow cytometry; hits give low values | AID 2052 | response (vesicle binding), % at 7 µM | 0.068% of 330,000 active;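 active = response, share of CD8 T cells binding vesicles, and their 90th percentile fluorescence all below set limits, cut at about 80% in these data, passing the limit was not always enough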;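 also: values below 100% mean blocked vesicle binding to the CD8+ T cells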
#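 Assay system – 2C mouse CD8+ T cells · Also added – QL9-loaded Drosophila micro-vesicles · Timing – Cell–vesicle co-incubation 1.5 h at 37 °C, staining 20 min on ice · Signal – flow cytometry of vesicle-bound cells · Measure – percent CD8+ FL2 mean versus row control · Controls – Peptide-free naked vesicles (low) and QL9 vesicles with 0.7% DMSO vehicle (high)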
# HDAC3 inh – human HDAC3 inhibition; recombinant HDAC3, fluorogenic peptide/trypsin coupled, fluorescence; inhibition, % at 8.3 µM; 0.15% of 320,000 active; AID 2718; in the data active = inhibition above about 26%, passing the limit was not always enough; inconclusive = no clear call, values can overlap the other calls
# DSG3 Ab inh – blocks pemphigus antibody binding to human desmoglein-3 | DSG3-coupled beads, scFv-anti-DSG3-GFP binding, flow cytometry; hits give low values | binding (percent of control), % at 10 µM | P32926 | 0.48% of 310,000 active;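 active = binding more than 3 SD below its plate's average and above zero; inconclusive = below that plate limit but binding exactly zero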;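 also: hits lower antibody fragment binding to DSG3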
# Target sequence (P32926 whole entry, looked up, the tested form may be a part): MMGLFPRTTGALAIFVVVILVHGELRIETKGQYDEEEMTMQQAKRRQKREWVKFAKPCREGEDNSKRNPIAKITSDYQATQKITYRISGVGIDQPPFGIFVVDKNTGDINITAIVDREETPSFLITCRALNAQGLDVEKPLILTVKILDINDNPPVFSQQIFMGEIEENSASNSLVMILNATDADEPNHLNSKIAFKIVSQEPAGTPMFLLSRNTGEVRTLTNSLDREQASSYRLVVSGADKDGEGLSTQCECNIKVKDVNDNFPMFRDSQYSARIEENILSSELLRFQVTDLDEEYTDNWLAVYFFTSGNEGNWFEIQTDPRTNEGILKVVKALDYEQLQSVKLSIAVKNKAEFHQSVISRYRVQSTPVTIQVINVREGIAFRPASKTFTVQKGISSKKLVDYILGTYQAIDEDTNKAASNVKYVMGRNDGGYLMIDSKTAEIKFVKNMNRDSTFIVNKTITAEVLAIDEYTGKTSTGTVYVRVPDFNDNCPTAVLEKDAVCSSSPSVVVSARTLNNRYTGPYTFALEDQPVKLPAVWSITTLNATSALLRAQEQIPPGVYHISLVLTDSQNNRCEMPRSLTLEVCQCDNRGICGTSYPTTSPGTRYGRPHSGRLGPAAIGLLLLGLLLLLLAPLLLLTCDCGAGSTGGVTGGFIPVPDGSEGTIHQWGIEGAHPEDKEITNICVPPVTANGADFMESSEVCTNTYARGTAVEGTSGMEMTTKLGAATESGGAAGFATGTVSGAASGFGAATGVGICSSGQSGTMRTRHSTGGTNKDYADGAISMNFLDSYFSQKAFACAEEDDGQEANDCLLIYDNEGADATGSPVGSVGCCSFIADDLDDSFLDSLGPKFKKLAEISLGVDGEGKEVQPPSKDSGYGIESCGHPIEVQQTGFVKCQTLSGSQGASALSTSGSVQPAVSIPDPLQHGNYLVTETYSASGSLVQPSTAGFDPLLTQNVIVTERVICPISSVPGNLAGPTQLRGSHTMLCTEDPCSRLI
# Numbers without * were called inactive; i = inactive; ? = inconclusive; · = not tested or not shown; + = active, no number; ! = not confirmed by another sample. Compounds with a hit are over-represented: about 1.5% of the library has one in this group of screens.
SMILES,Arrestin-AP2 inh,LANA-H2B inh,T cell HTS,HDAC3 inh,DSG3 Ab inh
CC(C)NC(=O)c1cc2c(-c3ccc(Cl)cc3)nn(C)c2s1,37,0,401,-2,73*
Cc1csc2nc(SCC(=O)Nc3ccccc3F)[nH]c(=O)c12,2,28*,304,-4,·
Cc1ccccc1P(=O)(c1ccccc1)c1ccccc1C,·,·,·,·,104
COc1ccc(NC(=S)NNC(=S)Nc2cccc(C(F)(F)F)c2)cc1,16,-1,972,28*,98
CCOC(=O)C1CCN(CC(C)(C)NS(=O)(=O)c2ccccc2)CC1,-9,1,415,4,96
COc1cc2c(cc1OC)C(C)=NC1(CCCCC1)C2,1,8.0*,262,·,103
CCOC(=O)Cc1csc(NC(=O)CCCc2ccccc2)n1,-11,-2,0.0*,-2,120
Cn1c(C(=O)NCCCN2CCOCC2)cc2c(=O)n(C)c3ccccc3c21,23,1,113,-7,83*
Cc1noc(C)c1C(=O)N1CCCC(Nc2ccc(C(C)C)cc2)C1 (stereo not drawn),6,21*,293,0,130
Cc1ccc(-n2c(SCC(=O)NC3CCS(=O)(=O)C3)nc3ccccc3c2=O)c(C)c1 (stereo not drawn),·,·,·,·,99
O=c1[nH]c2cc3c(cc2cc1CN(CCc1ccccc1)C(=S)NCCCN1CCOCC1)OCCO3,-7,·,·,·,96
Cc1ccc(C2(CCNCc3ccc(N(C)C)cc3)CCOC(C(C)C)C2)cc1 (stereo not drawn),-3,0,212,-2,114
COC(=O)C(C)Sc1nc(NCc2ccccc2)nc(N(C)C)n1 (stereo not drawn),3,·,308,·,84*
CCCCOc1ccc(C(=O)NCC(=O)N2CCN(C/C=C/c3ccccc3)CC2)cc1,·,·,·,·,99
O=C(N/N=C/c1ccc([N+](=O)[O-])o1)c1sc2ccccc2c1Cl,4,4,155,3,82*
Cc1ccn2c(=O)c(NC(=O)c3cccs3)c(C)nc2c1,16,0,700,-3,122
CN(NC1OC(=O)c2ccccc21)c1ccc(C(F)(F)F)cc1[N+](=O)[O-] (stereo not drawn),3,9,456,-4,84*
O=C(NCCc1nc2ccccc2[nH]1)/C(=C/c1ccco1)NC(=O)c1ccccc1Br,1,14*,456,3,99
CCCCn1c(-c2ccc(Br)cc2F)nc2c1c(=O)[nH]c(=O)n2CC(C)C,39,2,244,-2,56*
C/C(N)=C(/C#N)C(=O)CSc1nnc(-c2ccc(OC(F)F)cc2)o1,0,-3,i,5,80*!
O=C(c1ccc(Br)cc1)c1cc2ccc(O)cc2oc1=O,6,4,592,-7,110
Cc1nnc2n(c1=O)N=C(c1ccc(Cl)cc1)CS2,18,-4,160,59*,113
Cc1ccc(-n2ncc3c(N4CCCC(C)C4)ncnc32)c(C)c1 (stereo not drawn),4,1,43*,0,102
COc1cccc(CN(C)C(=O)Cn2cc(C)c(=O)[nH]c2=O)c1,9,·,·,·,106
CC(NC(=O)CSc1nnnn1C1CC1)c1ccccc1Br (stereo not drawn),-5,-1,319,-2,84
SMILES,Arrestin-AP2 inh,LANA-H2B inh,T cell HTS,HDAC3 inh,DSG3 Ab inh
CC(=O)C1=C(O)C(=O)OC1c1ccc(Cl)cc1 (stereo not drawn),-1,3,33,-1,76*
O=C(CS(=O)c1ccc(F)cc1)Nc1ccccc1Cl (stereo not drawn),-7,13*,181,0,112
Cc1ccc(C(=O)CSc2cc(C)nc(SCC(=O)c3ccccc3)n2)cc1,-2,-4,393,2,98
FC(F)(F)c1cc(CCN2CCNC[C@H]2Cc2cccc3ccccc23)cc(C(F)(F)F)c1,4,3,822,32*,115
O=S(=O)(NC(=S)NC1CCCCC1)c1ccccc1,-5,10*,244,0,112
CCn1c2ccccc2c2cc(NC(=O)c3cccc([N+](=O)[O-])c3)ccc21,2,79*,59,-2,101
CC(=O)Nc1ccc(NC(=O)CCCN2C(=O)c3ccccc3C2=O)cc1,44,5,785,1,109
Cc1onc(-c2c(F)cccc2Cl)c1C(=O)N1CCc2ccccc21,0,66*,248,5,96
CC1CCN(c2ccc3c(c2)S(=O)(=O)c2cccc(C(=O)NCc4cccc(F)c4)c2C3=O)CC1,7,1,523,5,129
N#Cc1ccccc1Sc1ccccc1C(=O)NCC(c1ccco1)N1CCCC1 (stereo not drawn),1,-1,591,0,119
CC1(C)Cc2ccccc2C(C(Cc2ccccc2)C(N)=O)=N1 (stereo not drawn),32,6.5*,504,-8,98
Cc1[nH]c2ccccc2c1C1=CC(=O)C=CC1=O,14,·,·,·,65*
CCn1c(=O)n(CC(=O)NCc2ccccc2OC)c(=O)c2ccccc21,-7,-4,178,-9,100
Cc1cnc(NC(=O)c2c(Cl)cnn2C)s1,-3,2,158,3,107
CCN(CC)CCCNC(=O)Cn1cnc2sc(C)c(S(=O)(=O)N3CCC(C)CC3)c2c1=O,14,-4,171,2,103
CCCCNC(=O)C(CC)(ONc1ccccc1C(F)(F)F)c1ccccc1 (stereo not drawn),5,3,i,7,101
CCCNS(=O)(=O)c1cc2c(cc1Br)CCN2C(=O)CC,13,·,·,·,123
CN(CC1CCCN(CCc2cccc(C(F)(F)F)c2)C1)C(=O)c1cc2ccccc2o1 (stereo not drawn),-5,·,·,·,·
NC(=O)c1c(-c2ccccc2)oc2ccc(O)cc12,4,17*,297,3,101
O=C(Nc1cccc(-n2cnnn2)c1)C1CCCN(Cc2cccc(C(F)(F)F)c2)C1 (stereo not drawn),4,13*,324,-1,·
COc1ccc(C(=O)NCc2nnc(SCC(=O)N3CCc4ccccc43)n2CCc2ccccc2)cc1,-5,4,222,-3,102
COc1ccc(NC(=O)C2CCCN(c3nn4c(=O)cc(C)nc4s3)C2)c(OC)c1 (stereo not drawn),0,11*,477,3,120
C/C(=N/NC(=O)c1ccccc1)C1=C(O)CC(C)(C)CC1=O,5,-4,208,71*,99
COc1ccccc1N1CCCSC1=Nc1ccccc1,·,·,·,·,98
O=[N+]([O-])c1ccc(N/N=C/c2ccc[nH]2)cc1,16,+,466,18,127
Cc1cc(NC(=O)CSc2nnc(-c3ccco3)n2Cc2ccccc2)no1,-4,-5,152,9,105

# Compound activity deposited in PubChem by several laboratories.
